Activity calls are given as the source filed them. No cut-off for these calls is given here.
How the values were obtained:
[1] = Toxicity in po dosed ICR mouse assessed as maximum tolerated dose; assay type: organism-based; details: in vivo
Outline: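 Male ICR mice, 6−8 weeks old, given one dose; vehicle 0.5% cmc with Tween 80 for oral dosing, saline for intraperitoneal dosing. Clinical signs observed and body weights recorded for 7 consecutive days after dosing to set the maximum tolerated dose.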

Homo sapiens [2] = organism: Homo sapiens; test: Inhibition of PI3K in human HCT116 cells assessed as reduction in AKT phosphorylation at S473 residue at 0.5 to 5 uM after 16 hrs by Western blot analysis; assay type: cell-based
Outline: (§1)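 Immunoblot of HCT116 lysates (RIPA). 40 μg protein per lane on 10−12% SDS-PAGE, transferred to nitrocellulose, blocked 0.5 h in 5% milk/TBST. Primary antibodies 1:1000 overnight at 4 °C, secondary 1:1000 for 1 h, bands visualized by enhanced ECL.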

HCT-116 [3] = test: Induction of apoptosis in human HCT116 cells assessed as necrotic cells at 20 nM after 48 hrs by Annexin V-FITC/propidium iodide staining-based flow cytometric analysis (reference value: 5.23%); assay type: functional
Homo sapiens [4] = organism: Homo sapiens; test: Inhibition of HDAC/PI3K in human HCT116 cells assessed as increase in cleaved caspase-3 level at 0.5 to 5 uM after 16 hrs by Western blot analysis; assay type: cell-based; outline: as §1
[5] = Terminal half life in ICR mouse at 3 mg/kg, iv measured after 0.033 to 24 hrs by LC/MS/MS analysis; assay type: ADME, organism-based; details: in vivo, read-out: beta t1/2 (converted)
Outline: (§2)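 Male-unspecified ICR mice, 3 per group iv (3 mg/kg in 10% DMSO/saline) and 5 per group po (30 mg/kg in 0.5% cmc/0.3% Tween 80). Blood sampled 0.033 (iv) or 0.083 (po) to 24 h. Plasma extracted with acetonitrile, analysed by LC/MS/MS; noncompartmental analysis.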

[6] = Tmax in ICR mouse at 3 mg/kg, iv measured after 0.033 to 24 hrs by LC/MS/MS analysis; assay type: ADME, organism-based; details: in vivo; outline: as §2
[7] = Apparent volume of distribution in ICR mouse at 3 mg/kg, iv measured after 0.033 to 24 hrs by LC/MS/MS analysis; assay type: ADME, organism-based; details: in vivo, read-out: Vz
Outline: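 ICR mice; iv 3 mg/kg in 10% DMSO/saline (3 mice/group), blood at 0.033, 0.083, 0.25, 0.5, 1, 2, 4, 8, 12, 24 h; po 30 mg/kg as 0.5% cmc/0.3% Tween 80 suspension (5 mice/group), blood at 0.083–24 h. Plasma extracted with acetonitrile, LC/MS/MS; parameters by noncompartmental analysis.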

[8] = Half life in mouse plasma at 0.02 mM by LC/MS analysis; assay type: ADME, cell-free
Outline: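 Spiking solution of 0.02 mM compound, 0.05 mM sodium phosphate, 0.5% BSA prewarmed 5 min at 37 °C, mixed with prewarmed mouse plasma; quenched with acetonitrile at time points; LC/MS; T1/2 = 0.693/K from ln(concentration) vs time.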

HCT-116 [9] = test: Antitumor activity against human HCT116 cells xenografted in athymic nude BALB/c mouse assessed as tumor growth inhibition at 100 mpk, po measured 2 times every week relative to control; assay type: functional; details: HCT-116, po, read-out: TGI
Outline: (§3)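 Female BALB/c-nu/nu mice, 6–8 weeks, given 2 × 10^6 HCT116 cells in 0.2 mL saline s.c. right flank; randomized at 100–200 mm3. Daily oral dosing in 0.5% cmc with Tween 80; vehicle controls.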

HCT-116 [10] = test: Antitumor activity against human HCT116 cells xenografted in athymic nude BALB/c mouse assessed as tumor growth inhibition at 150 mpk, po measured 2 times every week relative to control; assay type: functional; details: HCT-116, po, read-out: TGI; outline: as §3
[11] = Drug level in tumor of human HCT116 cells xenografted in athymic nude BALB/c mouse at 100 mpk, po by LC/MS/MS analysis; assay type: ADME, organism-based, Neoplasm; details: in vivo, 100 mg/kg
Outline: (§4)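 HCT116 xenografted nude mice given daily oral doses; tumor tissue sampled 1 h after final dose and compound level measured (ng/g).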

[12] = Drug level in tumor of human HCT116 cells xenografted in athymic nude BALB/c mouse at 150 mpk, po by LC/MS/MS analysis; assay type: ADME, organism-based, Neoplasm; details: in vivo, 150 mg/kg; outline: as §4
Mus musculus [13] = test: In vivo inhibition of PI3K in tumor of human HCT116 cells xenografted in athymic nude BALB/c mouse assessed as reduction in phosphorylated AKT expression at S473 residue by DAB staining based immunohistochemistry method; assay type: functional, organism-based
Outline: (§5)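 HCT116 xenograft tumors from treated and vehicle mice stained immunohistochemically for Ki67, acetyl-H3 and p-AKT(S473) (200×); integrated optical density quantified; mean ± SEM, n = 5−7, one-way ANOVA versus vehicle.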

Mus musculus [14] = test: In vivo inhibition of PI3K/HDAC in tumor of human HCT116 cells xenografted in athymic nude BALB/c mouse assessed as reduction in phosphorylated Ki67 expression by DAB staining based immunohistochemistry method; assay type: functional, organism-based; outline: as §5
HGC-27 = test: Antitumor activity against human HGC27 cells xenografted in athymic nude BALB/c mouse assessed as tumor growth inhibition at 200 mpk, po measured 2 times every week; assay type: functional; details: HGC-27, po, read-out: TGI
Outline: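 HGC-27 xenograft: 2 × 10^6 cells in 0.2 mL saline s.c. right flank of female BALB/c-nu/nu mice (6–8 weeks); randomized at 100–200 mm3. Oral dosing in 0.5% cmc with Tween 80, intraperitoneal in saline; vehicle given orally daily.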

[15] = Drug level in tumor of human HGC27 cells xenografted in BALB/c mouse at 200 mg/kg, po measured 0.5 hrs post last dose; assay type: ADME, organism-based, Neoplasm; details: read-out: Drug uptake
Outline: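 HGC-27 xenografted nude mice dosed po (0.5% cmc/Tween 80) or ip (saline); at end of treatment, 0.5 h after final dose, plasma and tumor tissue collected and compound concentration measured (ng/mL plasma, ng/g tumor).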

Mus musculus [16] = test: In vivo inhibition of PI3K/HDAC in tumor of human HGC27 cells xenografted in athymic nude BALB/c mouse assessed as reduction in phosphorylated Ki67 expression by DAB staining based immunohistochemistry method; assay type: functional, organism-based
Outline: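 HGC-27 xenograft tumors from treated and vehicle mice immunostained for Ki67, Ac-H3 and p-AKT(S473) (200×); integrated optical density analysed; mean ± SEM, n = 5−7, one-way ANOVA versus vehicle.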

[17] = Mutagenicity in Salmonella typhimurium TA100 at 5 to 500 ug/plate in presence of s9 mix by Ames test; assay type: toxicity, subcellular; details: salmonella enterica subsp. enterica serovar typhimurium
Outline: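 Plate incorporation method at 5, 50 and 500 μg/plate, with and without S9 activation. At least three plates per dose, incubated 72 h at 37 °C, revertants counted. Mean revertants compared with vehicle and positive controls.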

[18] = Drug metabolism in rat bile assessed as hydrolyzed metabolite formation at 0.74 mg/kg, iv after 1 hr by LC/MS/MS analysis; assay type: ADME, organism-based; details: in vivo
[19] = target: Phosphatidylinositol 4,5-bisphosphate 3-kinase catalytic subunit alpha isoform (Homo sapiens, UniProt P42336); test: Inhibition of recombinant human PI3Kalpha using PIP2 as substrate incubated for 1 hr by kinase-glo assay
Homo sapiens [20] = organism: Homo sapiens; test: Selectivity ratio, ratio of IC50 for recombinant human PIK3CB to recombinant human His-tagged PIK3CD/PIK3R1 expressed in baculovirus expression system

Phosphatidylinositol 4,5-bisphosphate 3-kinase catalytic subunit alpha isoform, sequence (P42336 whole entry, canonical isoform): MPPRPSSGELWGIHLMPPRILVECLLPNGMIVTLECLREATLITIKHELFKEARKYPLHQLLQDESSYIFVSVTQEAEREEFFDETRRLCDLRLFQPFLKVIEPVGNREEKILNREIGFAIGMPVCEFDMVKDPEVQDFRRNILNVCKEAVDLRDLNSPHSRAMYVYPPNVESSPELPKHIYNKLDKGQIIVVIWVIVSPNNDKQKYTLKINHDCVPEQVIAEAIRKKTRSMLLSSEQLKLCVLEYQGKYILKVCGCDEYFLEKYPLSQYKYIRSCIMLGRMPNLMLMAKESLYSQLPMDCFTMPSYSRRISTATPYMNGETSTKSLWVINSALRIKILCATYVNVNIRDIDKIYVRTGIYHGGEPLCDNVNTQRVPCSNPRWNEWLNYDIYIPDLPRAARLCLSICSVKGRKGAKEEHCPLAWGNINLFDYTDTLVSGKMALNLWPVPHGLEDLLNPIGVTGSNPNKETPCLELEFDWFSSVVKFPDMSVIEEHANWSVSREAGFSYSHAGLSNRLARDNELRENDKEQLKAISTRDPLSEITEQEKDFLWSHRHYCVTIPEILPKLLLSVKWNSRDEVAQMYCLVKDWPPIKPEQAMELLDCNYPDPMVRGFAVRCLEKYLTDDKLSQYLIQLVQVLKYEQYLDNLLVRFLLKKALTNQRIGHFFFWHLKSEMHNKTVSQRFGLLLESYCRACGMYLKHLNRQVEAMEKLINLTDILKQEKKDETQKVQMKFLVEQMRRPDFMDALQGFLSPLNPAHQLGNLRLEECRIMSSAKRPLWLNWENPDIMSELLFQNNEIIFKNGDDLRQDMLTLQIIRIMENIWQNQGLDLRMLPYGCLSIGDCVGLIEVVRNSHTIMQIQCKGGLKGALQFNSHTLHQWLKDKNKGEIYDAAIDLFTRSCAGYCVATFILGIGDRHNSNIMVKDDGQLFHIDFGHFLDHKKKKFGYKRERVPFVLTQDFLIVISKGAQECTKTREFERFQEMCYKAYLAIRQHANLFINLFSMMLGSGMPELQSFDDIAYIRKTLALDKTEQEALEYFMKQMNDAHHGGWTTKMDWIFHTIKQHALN

For COc1ncc(-c2cc(OCCCCCCC(=O)NO)c3ncnc(C)c3c2)cc1F, the MTD [1] was > 2000 mg/kg, the inhibition (Homo sapiens [2]) was “Active” and the Activity (HCT-116 [3]) was 4.1%. The inhibition (Homo sapiens [4]) was “Active”, the half-life [5] was 19.8 min and the Tmax [6] was 1.8 min. It also gave a Vd [7] of 2.57 L/kg, a half-life at 20 µM [8] of 72 min and an inhibition in vivo at 100 mg/kg (HCT-116 [9]) of 18.3%. It also gave an inhibition in vivo at 150 mg/kg (HCT-116 [10]) of 45.8%, a Drug uptake [11] of 72.7 ng/g and a Drug uptake [12] of 74.8 ng/g. The inhibition (Mus musculus [13]) was “Dose-dependent effect”, the inhibition (Mus musculus [14]) was “Dose-dependent effect” and the inhibition in vivo at 200 mg/kg (HGC-27) was 45.9%. For the same compound, the concentration at 0.5 h [15] was 105 ng/g, the inhibition (Mus musculus [16]) was “Active” and the Activity [17] was “Non-Toxic”. For the same compound, the Drug metabolism [18] was “Metabolite_Detected”.

In the case of COc1ccc(-c2cc(OCCN(C)c3ncc(C(=O)NO)cn3)c3ncnc(C)c3c2)cn1, the MTD [1] is reported as > 2000 mg/kg, the IC50 [19] is reported as 226 nM and the Ratio IC50 (Homo sapiens [20]) is reported as > 5. For the same compound, the Activity (HCT-116 [3]) was 5.97%, the Tmax [6] was 1.8 min and the Vd [7] was 50 L/kg. For the same compound, the Activity [17] was “Non-Toxic”.
